Assay results from different studies.
Each line is one published result; the experiments were not run side by side.
Observed: cell growth or viability

c1ccc(-c2noc(-c3nn(Cc4ccc5ccccc5c4)c4ccccc34)n2)cc1  IC50 (HepG2; 48 h): 115 µM
O=C(Nc1ccc(Cl)cc1)Nc1cccc(-c2cn(Cc3cccc(Cl)c3)nn2)c1  IC50 (Huh-7; CCK-8; 72 h): 15.1 µM
CN1CCC(NC2CCc3[nH]c4c(C(N)=O)ccc(-c5ccccc5Cl)c4c3C2)CC1 (centres unmarked)  IC50 (Ramos; 96 h): 0.0114 µM
Cc1nc(Nc2ncc(C(=O)Nc3c(C)cccc3Cl)s2)cc(N2CC[C@H](O)C2)n1  IC50 (Ramos; ATP luminescence; 72 h): > 10 µM
Cc1cnc(CNC(=O)c2c(=O)c3ccc(N4CCCN(C)CC4)nc3n3c2sc2ccccc23)cn1  IC50 (THLE3; imaging; 72 h): 2.49 µM
O=[N+]([O-])c1cc(I)c(O)c(C=NNc2ccc(Cl)cc2)c1  IC50 (HEK-293T; MTT; 24 h): 12.3 µM
COc1ccc(NC(=O)Nc2cccc(-c3cn(Cc4ccc(Br)cc4)nn3)c2)cc1  IC50 (Huh-7; CCK-8; 72 h): 15.9 µM
O=C(Nc1ccc(Cl)cc1)Nc1cccc(-c2cn(Cc3ccc(Cl)cc3)nn2)c1  IC50 (Huh-7; CCK-8; 72 h): 13 µM
COc1ccc(NC(=O)NCc2cn(Cc3ccc(Cl)cc3)nn2)cc1  IC50 (Huh-7; CCK-8; 72 h): > 50 µM
O=[N+]([O-])c1ccc(O)c(C=NNc2ccc(Cl)cc2)c1  IC50 (HEK-293T; MTT; 24 h): 11.4 µM
COc1ccc(NC(=O)Nc2ccc(-c3cn(Cc4ccc(Cl)cc4)nn3)cc2)cc1  IC50 (Huh-7; CCK-8; 72 h): > 50 µM
O=[N+]([O-])c1cc(I)c(O)c(C=NNc2ccc(C(F)(F)F)cc2)c1  IC50 (HEK-293T; MTT; 24 h): 8.11 µM
COc1ccc(NC(=O)Nc2ccc(-c3cn(Cc4ccc(C)cc4)nn3)cc2)cc1  IC50 (Huh-7; CCK-8; 72 h): > 50 µM
O=[N+]([O-])c1cc(Br)c(O)c(C=NNc2ccc(C(F)(F)F)cc2)c1  IC50 (HEK-293T; MTT; 24 h): 18 µM
COc1ccc(NC(=O)Nc2cccc(-c3cn(Cc4ccccc4C)nn3)c2)cc1  IC50 (Huh-7; CCK-8; 72 h): 10.8 µM
O=[N+]([O-])c1cc(Br)c(O)c(C=NNc2ccc(Br)cc2)c1  IC50 (HEK-293T; MTT; 24 h): 12.3 µM
CNC(=O)c1cc(Oc2ccc(NC(=O)Nc3ccc(Cl)c(C(F)(F)F)c3)cc2)ccn1  IC50 (THLE3; imaging; 72 h): 8.78 µM
